Assay results from ChEMBL document CHEMBL4043093, “2-Oxo-3, 4-dihydropyrimido[4, 5-d]pyrimidinyl derivatives as new irreversible pan fibroblast growth factor receptor (FGFR) inhibitors” (Eur J Med Chem, 2017).

Assays:
[1] = target: Tyrosine-protein kinase ABL1 (Homo sapiens) (UniProt P00519); test: Inhibition of wild-type human phosphorylated ABL1 (S229 to K512 residues) expressed in HEK293 cells assessed as residual activity at 1000 nM after 30 mins by Kinomescan method relative to control; type: cell-based
[2] = target: Ankyrin repeat and protein kinase domain-containing protein 1 (Homo sapiens) (UniProt Q8NFD2); test: Inhibition of wild-type human partial length ANKK1 (M1 to A305 residues) expressed in HEK293 cells assessed as residual activity at 1000 nM after 30 mins by Kinomescan method relative to control; type: cell-based
[3] = target: Calcium/calmodulin-dependent protein kinase kinase 1 (Homo sapiens) (UniProt Q8N5S9); test: Inhibition of wild-type human partial length CAMKK1 (R65 to E414 residues) expressed in Escherichia coli BL21 assessed as residual activity at 1000 nM after 30 mins by Kinomescan method relative to control
[4] = target: CDK4/Cyclin D3 (Homo sapiens) (UniProt P11802+P30281); test: Inhibition of wild-type human full length CDK4/cyclinD3 (M1 to E303 residues) expressed in HEK293 cells assessed as residual activity at 1000 nM after 30 mins by Kinomescan method relative to control; type: cell-based
Summary of the method: (§1)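 Single-point screen at a fixed 1 µM, run within a 456-kinase DiscoveRx KINOMEscan panel. Each kinase's read-out is Percent Control, i.e. signal relative to a control without compound. Hits were scored by a Percent Control < 35 cut-off, and an S(35) selectivity score was calculated across the non-mutant kinases.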

[5] = target: Casein kinase I isoform gamma-3 (Homo sapiens) (UniProt Q9Y6M4); test: Inhibition of wild-type human full length CSNK1G3 (M1 to K447 residues) expressed in Escherichia coli BL21 assessed as residual activity at 1000 nM after 30 mins by Kinomescan method relative to control; summary of the method: as §1
[6] = target: Tyrosine-protein kinase Fes/Fps (Homo sapiens) (UniProt P07332); test: Inhibition of wild-type human partial length FES (I527 to R822 residues) expressed in Escherichia coli BL21 assessed as residual activity at 1000 nM after 30 mins by Kinomescan method relative to control
Homo sapiens = organism: Homo sapiens; test: Inhibition of human partial length FLT3 ITD/D835V double mutant expressed in Escherichia coli BL21 assessed as residual activity at 1000 nM after 30 mins by Kinomescan method relative to control
Summary of the method: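 KINOMEscan binding panel of 456 kinases, with the test compound at a single concentration of 1 µM. Read-out is Percent Control.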

[7] = target: Tyrosine-protein kinase FRK (Homo sapiens) (UniProt P42685); test: Inhibition of wild-type human partial length FRK (A215 to F503 residues) expressed in Escherichia coli BL21 assessed as residual activity at 1000 nM after 30 mins by Kinomescan method relative to control
Chain of Tyrosine-protein kinase FRK (Homo sapiens) (P42685 whole entry, the tested form may be a part): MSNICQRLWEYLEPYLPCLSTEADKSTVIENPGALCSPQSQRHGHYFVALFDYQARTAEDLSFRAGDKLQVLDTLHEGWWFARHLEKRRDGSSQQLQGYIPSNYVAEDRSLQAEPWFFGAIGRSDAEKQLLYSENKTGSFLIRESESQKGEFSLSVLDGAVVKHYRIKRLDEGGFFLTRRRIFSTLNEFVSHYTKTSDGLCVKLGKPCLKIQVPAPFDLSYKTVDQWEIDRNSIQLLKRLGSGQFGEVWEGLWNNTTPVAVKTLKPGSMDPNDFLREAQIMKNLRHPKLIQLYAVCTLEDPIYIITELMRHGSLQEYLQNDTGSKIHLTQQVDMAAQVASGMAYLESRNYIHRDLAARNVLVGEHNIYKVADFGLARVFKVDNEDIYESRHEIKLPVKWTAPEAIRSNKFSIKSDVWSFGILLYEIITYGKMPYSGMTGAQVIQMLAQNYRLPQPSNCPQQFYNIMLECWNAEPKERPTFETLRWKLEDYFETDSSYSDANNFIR

[8] = target: Glycogen synthase kinase-3 alpha (Homo sapiens) (UniProt P49840); test: Inhibition of wild-type human full length GSK3A (M1 to S483 residues) expressed in Escherichia coli BL21 assessed as residual activity at 1000 nM after 30 mins by Kinomescan method relative to control
Summary of the method: (§2)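 Single-concentration screen at 1 µM across a 456-kinase KINOMEscan panel. The read-out is Percent Control for each kinase.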

[9] = target: Interleukin-1 receptor-associated kinase 1 (Homo sapiens) (UniProt P51617); test: Inhibition of wild-type human partial length IRAK1 (R194 to S712 residues) expressed in HEK293 cells assessed as residual activity at 1000 nM after 30 mins by Kinomescan method relative to control; type: cell-based
[10] = target: Serine/threonine-protein kinase Nek2 (Homo sapiens) (UniProt P51955); test: Inhibition of wild-type human partial length NEK2 (M1 to K309 residues) expressed in Escherichia coli BL21 assessed as residual activity at 1000 nM after 30 mins by Kinomescan method relative to control
[11] = target: Serine/threonine-protein kinase Nek6 (Homo sapiens) (UniProt Q9HC98); test: Inhibition of wild-type human full length NEK6 (M8 to T313 residues) expressed in Escherichia coli BL21 assessed as residual activity at 1000 nM after 30 mins by Kinomescan method relative to control; summary of the method: as §2
Chain of Serine/threonine-protein kinase Nek6 (Homo sapiens) (Q9HC98 whole entry, the tested form may be a part): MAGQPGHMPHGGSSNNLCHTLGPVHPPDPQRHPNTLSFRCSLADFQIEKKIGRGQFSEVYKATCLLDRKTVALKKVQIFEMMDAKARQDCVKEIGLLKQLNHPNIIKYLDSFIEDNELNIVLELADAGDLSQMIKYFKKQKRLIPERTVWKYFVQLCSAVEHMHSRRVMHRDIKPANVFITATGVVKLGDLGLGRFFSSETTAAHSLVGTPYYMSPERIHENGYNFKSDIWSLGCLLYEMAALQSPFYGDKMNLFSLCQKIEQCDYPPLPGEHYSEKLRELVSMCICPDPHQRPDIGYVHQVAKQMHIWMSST

[12] = target: Serine/threonine-protein kinase PAK 3 (Homo sapiens) (UniProt O75914); test: Inhibition of wild-type human full length PAK3 (M1 to R544 residues) expressed in Escherichia coli BL21 assessed as residual activity at 1000 nM after 30 mins by Kinomescan method relative to control; summary of the method: as §2
[13] = target: cAMP-dependent protein kinase catalytic subunit alpha (Homo sapiens) (UniProt P17612); test: Inhibition of wild-type human partial length PKAC-alpha (G10 to F351 residues) expressed in Escherichia coli BL21 assessed as residual activity at 1000 nM after 30 mins by Kinomescan method relative to control
[14] = target: cGMP-dependent protein kinase 2 (Homo sapiens) (UniProt Q13237); test: Inhibition of wild-type human partial length PRKG2 (S422 to F762 residues) expressed in HEK293 cells assessed as residual activity at 1000 nM after 30 mins by Kinomescan method relative to control; type: cell-based
Chain of cGMP-dependent protein kinase 2 (Homo sapiens) (Q13237 whole entry, the tested form may be a part): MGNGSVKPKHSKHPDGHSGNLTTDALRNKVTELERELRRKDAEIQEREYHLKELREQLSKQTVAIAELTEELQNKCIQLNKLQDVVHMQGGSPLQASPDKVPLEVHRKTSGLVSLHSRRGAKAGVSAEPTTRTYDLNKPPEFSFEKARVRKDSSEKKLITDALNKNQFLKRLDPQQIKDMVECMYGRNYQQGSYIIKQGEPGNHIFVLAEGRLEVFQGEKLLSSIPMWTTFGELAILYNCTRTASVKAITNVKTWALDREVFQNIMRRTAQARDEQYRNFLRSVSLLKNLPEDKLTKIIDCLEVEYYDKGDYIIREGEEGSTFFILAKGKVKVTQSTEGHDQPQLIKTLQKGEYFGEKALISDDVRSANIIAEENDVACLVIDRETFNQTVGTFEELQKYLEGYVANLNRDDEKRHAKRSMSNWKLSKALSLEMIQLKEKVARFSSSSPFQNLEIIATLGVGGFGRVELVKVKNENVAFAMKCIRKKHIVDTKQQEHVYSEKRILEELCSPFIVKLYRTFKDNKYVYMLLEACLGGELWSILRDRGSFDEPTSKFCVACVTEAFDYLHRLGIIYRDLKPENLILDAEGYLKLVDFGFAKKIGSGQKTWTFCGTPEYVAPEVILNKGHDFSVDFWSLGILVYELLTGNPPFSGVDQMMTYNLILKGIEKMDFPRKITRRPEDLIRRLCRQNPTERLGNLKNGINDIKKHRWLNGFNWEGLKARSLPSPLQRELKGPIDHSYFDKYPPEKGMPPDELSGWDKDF

[15] = target: RAF proto-oncogene serine/threonine-protein kinase (Homo sapiens) (UniProt P04049); test: Inhibition of wild-type human partial length RAF1 (I330 to T640 residues) expressed in Escherichia coli BL21 assessed as residual activity at 1000 nM after 30 mins by Kinomescan method relative to control
Chain of RAF proto-oncogene serine/threonine-protein kinase (Homo sapiens) (P04049 whole entry, the tested form may be a part): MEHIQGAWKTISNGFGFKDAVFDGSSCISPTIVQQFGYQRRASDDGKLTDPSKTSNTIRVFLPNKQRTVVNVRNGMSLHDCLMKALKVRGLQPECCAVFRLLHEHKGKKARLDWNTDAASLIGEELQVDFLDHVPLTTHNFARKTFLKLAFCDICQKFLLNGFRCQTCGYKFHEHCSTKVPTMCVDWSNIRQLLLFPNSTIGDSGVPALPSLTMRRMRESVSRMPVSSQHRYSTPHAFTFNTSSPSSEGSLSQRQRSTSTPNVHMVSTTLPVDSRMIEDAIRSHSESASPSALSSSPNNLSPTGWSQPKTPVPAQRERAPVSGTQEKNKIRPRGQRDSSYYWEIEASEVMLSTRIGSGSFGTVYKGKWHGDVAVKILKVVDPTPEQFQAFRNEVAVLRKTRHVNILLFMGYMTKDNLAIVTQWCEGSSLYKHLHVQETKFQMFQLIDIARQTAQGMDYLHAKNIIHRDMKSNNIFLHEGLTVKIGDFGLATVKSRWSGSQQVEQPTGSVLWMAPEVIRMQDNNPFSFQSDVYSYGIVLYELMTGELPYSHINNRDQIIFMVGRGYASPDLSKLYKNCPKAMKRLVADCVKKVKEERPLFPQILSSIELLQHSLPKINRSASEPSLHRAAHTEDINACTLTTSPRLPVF

[16] = test system: Proto-oncogene tyrosine-protein kinase receptor Ret (Homo sapiens), P07949 [M918T]; test: Inhibition of human partial length RET M918T mutant (E713 to D1014 residues) expressed in Escherichia coli BL21 assessed as residual activity at 1000 nM after 30 mins by Kinomescan method relative to control; summary of the method: as §1
Chain of Proto-oncogene tyrosine-protein kinase receptor Ret (Homo sapiens), P07949 [M918T] (P07949 whole entry M918T, the tested form may be a part): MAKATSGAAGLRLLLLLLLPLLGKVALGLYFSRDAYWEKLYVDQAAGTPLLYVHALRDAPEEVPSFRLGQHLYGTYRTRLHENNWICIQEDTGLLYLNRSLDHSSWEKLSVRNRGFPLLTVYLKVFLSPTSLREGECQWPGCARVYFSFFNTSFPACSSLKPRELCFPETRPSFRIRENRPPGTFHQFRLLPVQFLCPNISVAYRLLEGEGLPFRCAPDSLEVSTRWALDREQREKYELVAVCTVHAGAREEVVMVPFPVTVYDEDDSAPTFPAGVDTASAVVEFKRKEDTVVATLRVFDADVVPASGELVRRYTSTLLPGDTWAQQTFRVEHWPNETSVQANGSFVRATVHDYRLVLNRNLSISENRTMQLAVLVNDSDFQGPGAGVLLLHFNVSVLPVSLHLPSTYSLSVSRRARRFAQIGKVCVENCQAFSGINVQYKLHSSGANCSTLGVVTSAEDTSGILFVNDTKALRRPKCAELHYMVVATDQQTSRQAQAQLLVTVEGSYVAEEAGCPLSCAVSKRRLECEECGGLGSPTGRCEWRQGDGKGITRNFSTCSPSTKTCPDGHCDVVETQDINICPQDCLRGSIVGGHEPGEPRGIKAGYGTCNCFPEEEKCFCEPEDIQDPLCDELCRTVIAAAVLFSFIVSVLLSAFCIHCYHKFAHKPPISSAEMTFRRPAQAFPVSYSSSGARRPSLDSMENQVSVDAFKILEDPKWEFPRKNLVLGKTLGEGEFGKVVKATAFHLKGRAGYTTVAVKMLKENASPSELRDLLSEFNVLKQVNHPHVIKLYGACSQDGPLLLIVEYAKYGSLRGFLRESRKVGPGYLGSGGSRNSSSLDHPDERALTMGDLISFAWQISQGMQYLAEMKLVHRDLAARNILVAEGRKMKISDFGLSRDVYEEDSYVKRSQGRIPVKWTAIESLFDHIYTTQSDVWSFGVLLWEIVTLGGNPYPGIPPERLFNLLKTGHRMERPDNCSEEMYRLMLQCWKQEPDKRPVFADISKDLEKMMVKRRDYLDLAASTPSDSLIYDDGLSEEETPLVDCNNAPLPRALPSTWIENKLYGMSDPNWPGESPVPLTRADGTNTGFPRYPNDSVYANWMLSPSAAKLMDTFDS

[17] = test system: Proto-oncogene tyrosine-protein kinase receptor Ret (Homo sapiens), P07949 [V804M]; test: Inhibition of human partial length RET V804M mutant (E713 to D1014 residues) expressed in Escherichia coli BL21 assessed as residual activity at 1000 nM after 30 mins by Kinomescan method relative to control; summary of the method: as §1
Chain of Proto-oncogene tyrosine-protein kinase receptor Ret (Homo sapiens), P07949 [V804M] (P07949 whole entry V804M, the tested form may be a part): as the sequence (P07949 whole entry M918T, the tested form may be a part) above, with V804M, T918M counted along it

[18] = target: Transient receptor potential cation channel subfamily M member 6 (Homo sapiens) (UniProt Q9BX84); test: Inhibition of wild-type human partial length TRPM6 (Q1723 to I1998 residues) expressed in HEK293 cells assessed as residual activity at 1000 nM after 30 mins by Kinomescan method relative to control; type: cell-based
[19] = target: Serine/threonine-protein kinase 32A (Homo sapiens) (UniProt Q8WU08); test: Inhibition of wild-type human full length YANK1 (M1 to L396 residues) expressed in HEK293 cells assessed as residual activity at 1000 nM after 30 mins by Kinomescan method relative to control; type: cell-based
Chain of Serine/threonine-protein kinase 32A (Homo sapiens) (Q8WU08 whole entry, the tested form may be a part): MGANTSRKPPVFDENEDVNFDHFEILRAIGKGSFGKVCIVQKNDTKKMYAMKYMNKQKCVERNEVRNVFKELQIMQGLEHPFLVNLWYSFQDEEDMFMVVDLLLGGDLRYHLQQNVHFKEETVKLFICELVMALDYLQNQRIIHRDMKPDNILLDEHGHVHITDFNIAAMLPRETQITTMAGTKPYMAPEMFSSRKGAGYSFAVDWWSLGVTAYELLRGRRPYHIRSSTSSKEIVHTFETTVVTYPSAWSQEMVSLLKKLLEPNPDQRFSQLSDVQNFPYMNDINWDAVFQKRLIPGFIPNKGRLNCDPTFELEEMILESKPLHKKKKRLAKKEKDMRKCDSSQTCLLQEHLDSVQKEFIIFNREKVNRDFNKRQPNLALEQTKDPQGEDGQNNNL

[20] = target: Tyrosine-protein kinase ZAP-70 (Homo sapiens) (UniProt P43403); test: Inhibition of wild-type human partial length ZAP70 (D20 to G299 residues) expressed in HEK293 cells assessed as residual activity at 1000 nM after 30 mins by Kinomescan method relative to control; type: cell-based

Molecule COc1cc(OC)c(Cl)c(N2Cc3cnc(Nc4ccc(F)cc4)nc3N(C3CCN(C(=O)/C=C/CN(C)C)CC3)C2=O)c1Cl has an Activity [1] of 37%, an Activity [2] of 96% and an Activity [3] of 93%. It also gave an Activity [4] of 100%, an Activity [5] of 100% and an Activity [6] of 40%. It also gave an Activity (Homo sapiens) of 98%, an Activity [7] of 59% and an Activity [8] of 100%. It also gave an Activity [9] of 98%, an Activity [10] of 53% and an Activity [11] of 100%. The Activity [12] was 99%, the Activity [13] was 100% and the Activity [14] was 100%. For the same molecule, the Activity [15] was 96%, the Activity [16] was 7.1% and the Activity [17] was 52%. It also gave an Activity [18] of 100%, an Activity [19] of 100% and an Activity [20] of 85%.
